Reference: ChEMBL document CHEMBL4041479, “Piperlongumine (piplartine) and analogues: Antiproliferative microtubule-destabilising agents” (Eur J Med Chem, 2017)
The source made the active and inactive calls. The rule behind the calls is not given here.

Experiments:
MCF7 [1] = experiment: Induction of reactive oxygen species generation in human MCF7 cells assessed as decrease in cell viability at 10 uM in presence of N-acetyl cysteine after 48 hrs by alamarBlue assay; type: functional, cell-based
Outline: (§1)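 MCF-7 cells were seeded at 2.5×10^4 cells/mL and left to adhere. They were pre-treated 1 h with N-acetyl cysteine (1 mM) or Trolox (100 μM), then exposed to test agents for 48 h. Viability was measured by alamarBlue fluorescence as % of ethanol vehicle control. Mean of three independent experiments.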

MCF7 [2] = experiment: Induction of reactive oxygen species generation in human MCF7 cells assessed as decrease in cell viability at 1 to 10 uM in presence of N-acetyl cysteine after 48 hrs by alamarBlue assay; type: functional, cell-based
Outline: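 MCF-7 cells seeded at 2.5×10^4 cells/mL, left overnight to adhere. After 23 h, pre-treated 1 hr with NAC (1 mM; 100 mM stock in sterile water), then compound for 48 h at 37 °C in 5% CO₂. alamarBlue added 5 h before endpoint, fluorescence ex 544/em 590 nm, blank subtracted. Viability as % of ethanol vehicle control, mean of three independent experiments.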

MCF7 [3] = experiment: Induction of reactive oxygen species generation in human MCF7 cells assessed as decrease in cell viability at 0.1 to 10 uM in presence of N-acetyl cysteine after 48 hrs by alamarBlue assay; type: functional, cell-based; outline: as §1
Homo sapiens [4] = species on record: Homo sapiens; experiment: Binding affinity to colchicine-binding site of beta tubulin in human HT-29 cells assessed as inhibition of formation of protein-N,N'-Ethylene-bis(iodoacetamide) adduct at 10 uM after 2 hrs by Western blot method; type: cell-based
Outline: (§2)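 MCF-7 or HT-29 cells were exposed to test agent or ethanol vehicle (0.1% v/v) for 2 h, with MCF-7 seeded at 1×10^6 cells/well overnight beforehand. Selected samples then received N,N'-ethylene-bis(iodoacetamide) for a further 1.5 h. Cells were washed in cold PBS, lysed in Laemmli buffer and run on SDS-PAGE. Three independent experiments.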

Homo sapiens [5] = species on record: Homo sapiens; experiment: Disruption of microtubule network in human MCF7 cells at 100 nM after 16 hrs by immunofluorescence analysis; type: cell-based
Outline: (§3)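 MCF-7 cells were seeded at 1×10^5 cells/mL on chamber slides and treated for 16 h (vehicle 1% ethanol). Cells were fixed 20 min in 4% paraformaldehyde, permeabilised in 0.5% Triton X-100 and blocked in 5% BSA/PBST. Staining used anti-α-tubulin–FITC (DM1A) for 2 h at rt, then Alexa Fluor 488 for 1 h, with DAPI counterstain. Imaging was by confocal microscopy; three independent experiments.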

MCF7 [6] = experiment: Induction of reactive oxygen species generation in human MCF7 cells assessed as decrease in cell viability at 100 nM in presence of N-acetyl cysteine after 48 hrs by alamarBlue assay; type: functional, cell-based; outline: as §1
Homo sapiens [7] = species on record: Homo sapiens; experiment: Binding affinity to colchicine-binding site of beta tubulin in human MCF7 cells assessed as inhibition of formation of protein-N,N'-Ethylene-bis(iodoacetamide) adduct at 10 uM after 2 hrs by Western blot method; type: cell-based; outline: as §2
MCF7 [8] = experiment: Cell cycle arrest in human MCF7 cells assessed as G0/G1 phase accumulation at 10 uM after 24 hrs by propidium iodide staining based flow cytometry; type: functional
Outline: (§4)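 MCF-7 cells were seeded at 1×10^5 cells/mL and treated after 24 h with 5, 10 or 20 μM or 0.1% ethanol for 24 or 48 h. Cells were pooled, fixed in ice-cold 70% ethanol at −20 °C for 24 h, then stained with RNase A and propidium iodide for 30 min at 37 °C in the dark. Flow cytometry used FL-2, ≥10,000 gated cells, and sub-G1/G0G1/G2/M were scored by DNA content. Mean ± SEM of three; one-way ANOVA with Dunnett's test.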

Homo sapiens [9] = species on record: Homo sapiens; experiment: Binding affinity to colchicine-binding site of beta tubulin in human MCF7 cells assessed as inhibition of formation of protein-N,N'-Ethylene-bis(iodoacetamide) adduct at 40 uM after 2 hrs by Western blot method; type: cell-based; outline: as §2
Bos taurus = species on record: Bos taurus; experiment: Induction of bovine tubulin depolymerization at 25 uM measured every 30 secs for 60 mins by spectrophotometry
Outline: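 Purified tubulin plus GTP was incubated at 37 °C with test agent or 1% ethanol vehicle. Assembly was followed as absorbance (light scattering) at 340 nm every 30 s for 60 min. Mean of three experiments run in duplicate.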

Homo sapiens [10] = species on record: Homo sapiens; experiment: Effect on tubulin polymerization in human MCF7 cells at 1; type: cell-based
Outline: (§5)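 MCF-7 (1×10^6/well) or Jurkat cells were treated for 4 h with 1–20 μM or 0.1% ethanol. Cells were lysed in microtubule-preserving buffer (0.1 M PIPES pH 6.9, 2 M glycerol, 5 mM MgCl2, 2 mM EGTA, 0.5% Triton X-100, 4 μM paclitaxel) and centrifuged at 20,000g for 45 min. Soluble (supernatant) and polymer (pellet) fractions, 30 μg protein each, were immunoblotted for α-tubulin with a GAPDH loading control. Three experiments.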

Homo sapiens [11] = species on record: Homo sapiens; experiment: Induction of tubulin depolymerization in human MCF7 cells at 5 to 20 uM after 4 hrs by Western blot method; type: cell-based; outline: as §5
MCF7 [12] = experiment: Cell cycle arrest in human MCF7 cells assessed as G2/M phase accumulation at 5 uM after 48 hrs by propidium iodide staining based flow cytometry; type: functional; outline: as §4
MCF7 [13] = experiment: Cell cycle arrest in human MCF7 cells assessed as G0/G1 phase accumulation at 20 uM after 24 hrs by propidium iodide staining based flow cytometry; type: functional; outline: as §4
MCF7 [14] = experiment: Cell cycle arrest in human MCF7 cells assessed as G2/M phase accumulation at 10 uM after 48 hrs by propidium iodide staining based flow cytometry; type: functional; outline: as §4
Homo sapiens [15] = species on record: Homo sapiens; experiment: Effect on tubulin polymerization in human Jurkat cells at 1; type: cell-based; outline: as §5
Jurkat [16] = experiment: Antiproliferative activity in human Jurkat cells assessed as cell viability after 48 hrs by alamarBlue assay; type: functional, cell-based
Outline: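 Cells were seeded at 2.5×10^4 cells/mL and treated after 24 h with vehicle (0.1% v/v ethanol) or a dose range (0.1–20 μM) for 48 h at 37 °C in 5% CO2. AlamarBlue was added 5 h before the end and read as fluorescence (ex 544/em 590 nm). Media-only blanks were subtracted, and viability is given as % of vehicle. Sextuplicate wells, three independent experiments.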

MCF7 [17] = experiment: Induction of reactive oxygen species generation in human MCF7 cells assessed as decrease in cell viability at 1 to 20 uM in presence of trolox after 48 hrs by alamarBlue assay; type: functional, cell-based; outline: as §1
MCF7 [18] = experiment: Induction of apoptosis in human MCF7 cells assessed as downregulation of Mcl-1 expression at 10 uM after 72 hrs by Western blot method; type: functional, cell-based
Outline: (§6)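 MCF-7 cells were seeded at 5×10^5 cells/flask and exposed to 10 μM, vehicle (0.1% ethanol) or no treatment for 48 or 72 h. Cells were lysed in RIPA buffer with protease/phosphatase inhibitors, and equal protein (by BCA) was run on 12% SDS-PAGE. Blots were probed overnight at 4 °C for Bcl-2 (1:500) or Mcl-1 (1:1000), with GAPDH as loading control and ECL detection. Three independent experiments.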

MCF7 [19] = experiment: Cell cycle arrest in human MCF7 cells assessed as sub G0/G1 phase accumulation at 10 uM after 48 hrs by propidium iodide staining based flow cytometry; type: functional; outline: as §4
MCF7 [20] = experiment: Cell cycle arrest in human MCF7 cells assessed as G0/G1 phase accumulation at 20 uM after 48 hrs by propidium iodide staining based flow cytometry; type: functional; outline: as §4
MCF7 [21] = experiment: Cell cycle arrest in human MCF7 cells assessed as G2/M phase accumulation at 10 uM after 24 hrs by propidium iodide staining based flow cytometry; type: functional; outline: as §4
MCF7 [22] = experiment: Cell cycle arrest in human MCF7 cells assessed as G2/M phase accumulation at 5 uM after 24 hrs by propidium iodide staining based flow cytometry; type: functional; outline: as §4
Jurkat [23] = experiment: Cytotoxicity against human Jurkat cells after 24 hrs by MTT assay; type: functional, cell-based
Homo sapiens [24] = species on record: Homo sapiens; experiment: Disruption of microtubule network in human MCF7 cells at 20 uM after 16 hrs by immunofluorescence analysis; type: cell-based; outline: as §3
Homo sapiens [25] = species on record: Homo sapiens; experiment: Induction of tubulin depolymerization in human Jurkat cells at 5 to 20 uM after 4 hrs by Western blot method; type: cell-based; outline: as §5
MCF7 [26] = experiment: Cell cycle arrest in human MCF7 cells assessed as G2/M phase accumulation at 20 uM after 48 hrs by propidium iodide staining based flow cytometry
Homo sapiens [27] = species on record: Homo sapiens; experiment: Binding affinity to colchicine-binding site of beta tubulin in human HT-29 cells assessed as inhibition of formation of protein-N,N'-Ethylene-bis(iodoacetamide) adduct at 40 uM after 2 hrs by Western blot method; type: cell-based; outline: as §2
MCF7 [28] = experiment: Induction of reactive oxygen species generation in human MCF7 cells assessed as decrease in cell viability at 1 to 20 uM in presence of N-acetyl cysteine after 48 hrs by alamarBlue assay; type: functional, cell-based; outline: as §1
MCF7 [29] = experiment: Cell cycle arrest in human MCF7 cells assessed as sub G0/G1 phase accumulation at 20 uM after 48 hrs by propidium iodide staining based flow cytometry; type: functional; outline: as §4
Homo sapiens [30] = species on record: Homo sapiens; experiment: Induction of microtubule depolymerization in human MCF7 cells at 10 uM after 16 hrs by immunofluorescence analysis; type: cell-based; outline: as §3
MCF7 [31] = experiment: Cell cycle arrest in human MCF7 cells assessed as G2/M phase accumulation at 20 uM after 24 hrs by propidium iodide staining based flow cytometry
MCF7 [32] = experiment: Cytotoxicity against human MCF7 cells after 24 hrs by MTT assay; type: functional, cell-based; settings: MCF7, 24 h
MCF7 [33] = experiment: Antiproliferative activity in human MCF7 cells assessed as cell viability after 48 hrs by alamarBlue assay; type: functional, cell-based; settings: MCF7, 48 h
Outline: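 Cells were seeded at 2.5×10^4 cells/mL and treated after 24 h with vehicle (0.1% v/v ethanol) or a dose range (0.1–20 μM) for 48 h at 37 °C in 5% CO2. Media-only blanks were subtracted, and viability is given as % of vehicle. Sextuplicate wells, three independent experiments.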

MCF7 [34] = experiment: Cell cycle arrest in human MCF7 cells assessed as G0/G1 phase accumulation at 10 uM after 48 hrs by propidium iodide staining based flow cytometry; type: functional; outline: as §4
MCF7 [35] = experiment: Induction of apoptosis in human MCF7 cells assessed as downregulation of Bcl2 expression at 10 uM after 48 hrs by Western blot method; type: functional, cell-based; outline: as §6
MCF-10A = experiment: Cytotoxicity in human MCF10A cells at 10 uM after 24 to 48 hrs by alamarBlue assay; type: cell-based
Outline: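 MCF-10a cells were grown in DMEM/F12 with 5% horse serum, EGF, hydrocortisone, cholera toxin and insulin. They were treated at 1, 5, 10 or 20 μM for 48 h. Read-out was alamarBlue fluorescence, blank-subtracted and expressed as % of ethanol vehicle control. Mean of three independent experiments; unpaired two-tailed t-test.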

## COc1cc(C(=O)/C=C/c2ccc(N(C)C)cc2)cc(OC)c1OC
MCF7 [1]
  Activity: inactive

## COc1cc2c(c(OC)c1OC)-c1ccc(OC)c(=O)cc1[C@@H](NC(C)=O)CC2
MCF7 [2]
  Activity: inactive

## COc1ccc(/C=C(\C)C(=O)c2cc(OC)c(OC)c(OC)c2)cc1O
MCF7 [1]
  Activity: inactive

## COc1ccc(/C=C\c2cc(OC)c(OC)c(OC)c2)cc1O
MCF7 [3]
  Activity: inactive
Homo sapiens [4]
  inhibition: Active
Homo sapiens [5]
  Activity: Active
MCF7 [6]
  Activity: inactive
Homo sapiens [7]
  inhibition: Active

## COc1ccc(OC)c(C(=O)/C(C)=C/c2ccc(N(C)C)cc2)c1
MCF7 [1]
  Activity: inactive

## COc1cc(/C=C/C(=O)N2CCC=CC2=O)cc(OC)c1OC [PIPLARTINE]
MCF7 [8]
  Activity: 16%
Homo sapiens [9]
  inhibition: inactive
Bos taurus
  Activity: Active
Homo sapiens [10]
  Activity: inactive
Homo sapiens [11]
  Activity: Active
MCF7 [12]
  Activity: 6%
MCF7 [13]
  Activity: 15%
MCF7 [14]
  Activity: 15%
Homo sapiens [15]
  Activity: inactive
Jurkat [16]
  IC50: 1.4 µM
MCF7 [17]
  Activity: Active
MCF7 [18]
  Activity: Active
MCF7 [19]
  Activity: 4.3%
MCF7 [20]
  Activity: 19%
MCF7 [21]
  Activity: 16%
MCF7 [22]
  Activity: 13%
Jurkat [23]
  IC50: 5 µM
Homo sapiens [24]
  Activity: Active
Homo sapiens [25]
  Activity: Active
MCF7 [26]
  Activity: 10%
Homo sapiens [27]
  inhibition: inactive
MCF7 [28]
  Activity: inactive
MCF7 [29]
  Activity: 4.9%
Homo sapiens [30]
  Activity: Active
MCF7 [31]
  Activity: 12%
MCF7 [32]
  IC50: 8 µM
MCF7 [33]
  IC50: 1.2 µM
MCF7 [34]
  Activity: 21%
MCF7 [35]
  Activity: Active
MCF-10A
  Activity: 90%
